Laboratory results from ChEMBL document CHEMBL4842372, “Discovery of ARD-2585 as an Exceptionally Potent and Orally Active PROTAC Degrader of Androgen Receptor for the Treatment of Advanced Prostate Cancer” (J Med Chem, 2021).
Active and inactive are the calls of the source. No cut-off for these calls is given here.

Assays:
[1] = test system: LNCaP; experiment: Growth inhibition of human LNCaP cells carrying AR T878A mutant assessed as cell viability by WST-8 assay; assay type: functional, cell-based
[2] = test system: VCaP; experiment: Antitumor activity against human VCaP cells xenografted in CB17:SCID mouse assessed as reduction in AR protein level in tumor at 10 mg/kg, po for 3 days measured at 3 hrs by Western blot analysis; assay type: functional; conditions: 72 h, time 3 day
In short: (§1)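 Male CB17 SCID mice bearing subcutaneous VCaP tumors (5 × 10^6 cells in Matrigel); dosed by oral gavage in 100% PEG200 at 10 mg/kg daily for 3 days; tumors harvested 3, 6 and 24 h post-dose, lysed in RIPA, Western blot for AR with GAPDH loading control, bands quantified by densitometry relative to loading control.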

[3] = test system: VCaP; experiment: Antitumor activity against human VCaP cells xenografted in CB17:SCID mouse assessed as reduction in AR protein level in tumor at 10 mg/kg, po for 3 days measured at 24 hrs by Western blot analysis; assay type: functional; conditions: 72 h, time 3 day; in short: as §1
[4] = Drug distribution in kidney of CB17:SCID mouse xenografted with human VCaP cells at 20 mg/kg, po measured at 1 hrs by LCMS analysis; assay type: ADME, organism-based; conditions: read-out: Drug uptake
In short: (§2)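 Tumor-bearing male CB17 SCID mice (VCaP xenografts) given one 20 mg/kg oral dose in 100% PEG200, three mice per time point; plasma, tumor, liver, kidney, prostate and heart taken at 1, 6 and 24 h; tissues homogenised in water/acetonitrile, protein precipitated with cold acetonitrile, drug quantified by LC–MS/MS; ratios are tissue over plasma level.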

[5] = Drug distribution in CB17:SCID mouse xenografted with human VCaP cells assessed as prostate gland to plasma ratio at 20 mg/kg, po measured at 1 hrs by LCMS analysis; assay type: ADME, organism-based; in short: as §2
[6] = Drug distribution in CB17:SCID mouse xenografted with human VCaP cells assessed as tumor to plasma ratio at 20 mg/kg, po measured at 6 hrs by LCMS analysis; assay type: ADME, organism-based; in short: as §2
[7] = Drug distribution in CB17:SCID mouse xenografted with human VCaP cells assessed as liver to plasma ratio at 20 mg/kg, po measured at 6 hrs by LCMS analysis; assay type: ADME, organism-based; in short: as §2
[8] = Drug distribution in CB17:SCID mouse xenografted with human VCaP cells assessed as tumor to plasma ratio at 20 mg/kg, po measured at 24 hrs by LCMS analysis; assay type: ADME, organism-based; in short: as §2
[9] = Drug distribution in liver of CB17:SCID mouse xenografted with human VCaP cells at 20 mg/kg, po measured at 24 hrs by LCMS analysis; assay type: ADME, organism-based; conditions: read-out: Drug uptake; in short: as §2
[10] = Drug distribution in kidney of CB17:SCID mouse xenografted with human VCaP cells at 20 mg/kg, po measured at 24 hrs by LCMS analysis; assay type: ADME, organism-based; conditions: read-out: Drug uptake; in short: as §2
[11] = test system: VCaP; experiment: Antitumor activity against human VCaP cells xenografted in CB17:SCID mouse assessed as tumor growth inhibition at 10 mg/kg, po treated for 37 days relative to control; assay type: functional; conditions: 888 h, time 37 day, read-out: TGI
[12] = test system: Protein cereblon/Androgen receptor (Homo sapiens), P10275+Q96SW2 [T878A]; experiment: Protac activity at CRBN/AR T878A mutant in human LNCaP cells assessed as reduction in AR protein level at 0.3 nM after 24 hrs by Western blot analysis relative to control; assay type: cell-based
In short: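 Western blot of AR after 24 h exposure to a concentration series in ATCC-derived cells, all with 10% FBS at 37 °C and 5% CO2: LNCaP and 22Rv1 in RPMI1640, VCaP in DMEM with Glutamax, MDA-PCa-2b in F-12K. Lysis in RIPA with protease and phosphatase inhibitors, then 4–12% SDS-PAGE and PVDF transfer. Band minus background is normalised to GAPDH.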

[13] = molecular target: Protein cereblon/Androgen receptor (Homo sapiens, UniProt P10275+Q96SW2, T878A); conditions: lncap
[14] = molecular target: Protein cereblon/Androgen receptor (Homo sapiens, UniProt P10275+Q96SW2); experiment: Protac activity at CRBN/AR in human VCaP cells assessed as reduction in AR protein level at 100 nM after 3 hrs in presence of N-((1r,4r)-4-((3-chloro-4-cyanophenyl)(methyl)amino)cyclohexyl)-4-(4-methylpiperazin-1-yl)benzamide by Western blot analysis
Protein cereblon/Androgen receptor (Homo sapiens, UniProt P10275+Q96SW2), sequence (P10275 whole entry, looked up): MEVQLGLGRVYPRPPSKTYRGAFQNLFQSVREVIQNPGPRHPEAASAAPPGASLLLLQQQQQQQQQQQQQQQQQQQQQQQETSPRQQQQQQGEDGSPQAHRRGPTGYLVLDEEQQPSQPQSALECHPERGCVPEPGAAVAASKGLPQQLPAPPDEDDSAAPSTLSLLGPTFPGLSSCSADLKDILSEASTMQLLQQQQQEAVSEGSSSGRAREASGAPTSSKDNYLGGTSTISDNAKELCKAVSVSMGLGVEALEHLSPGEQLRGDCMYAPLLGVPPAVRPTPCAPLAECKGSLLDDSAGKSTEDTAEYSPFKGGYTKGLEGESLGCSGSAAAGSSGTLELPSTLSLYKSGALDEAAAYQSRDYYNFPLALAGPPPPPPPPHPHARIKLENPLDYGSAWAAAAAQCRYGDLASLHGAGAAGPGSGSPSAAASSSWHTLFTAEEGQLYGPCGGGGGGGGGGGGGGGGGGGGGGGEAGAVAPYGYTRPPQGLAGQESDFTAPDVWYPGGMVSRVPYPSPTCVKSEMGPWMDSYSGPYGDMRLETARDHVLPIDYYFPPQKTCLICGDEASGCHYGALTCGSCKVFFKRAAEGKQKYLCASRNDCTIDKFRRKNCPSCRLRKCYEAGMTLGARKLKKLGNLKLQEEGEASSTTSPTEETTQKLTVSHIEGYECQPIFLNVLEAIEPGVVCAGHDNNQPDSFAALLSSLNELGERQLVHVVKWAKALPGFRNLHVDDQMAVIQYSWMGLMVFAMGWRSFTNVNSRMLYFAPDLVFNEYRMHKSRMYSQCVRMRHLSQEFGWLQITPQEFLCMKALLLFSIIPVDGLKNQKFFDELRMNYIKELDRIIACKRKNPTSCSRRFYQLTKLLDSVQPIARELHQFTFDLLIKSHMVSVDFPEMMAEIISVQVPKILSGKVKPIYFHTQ
Protein cereblon/Androgen receptor (Homo sapiens, UniProt P10275+Q96SW2), sequence (Q96SW2 whole entry, looked up): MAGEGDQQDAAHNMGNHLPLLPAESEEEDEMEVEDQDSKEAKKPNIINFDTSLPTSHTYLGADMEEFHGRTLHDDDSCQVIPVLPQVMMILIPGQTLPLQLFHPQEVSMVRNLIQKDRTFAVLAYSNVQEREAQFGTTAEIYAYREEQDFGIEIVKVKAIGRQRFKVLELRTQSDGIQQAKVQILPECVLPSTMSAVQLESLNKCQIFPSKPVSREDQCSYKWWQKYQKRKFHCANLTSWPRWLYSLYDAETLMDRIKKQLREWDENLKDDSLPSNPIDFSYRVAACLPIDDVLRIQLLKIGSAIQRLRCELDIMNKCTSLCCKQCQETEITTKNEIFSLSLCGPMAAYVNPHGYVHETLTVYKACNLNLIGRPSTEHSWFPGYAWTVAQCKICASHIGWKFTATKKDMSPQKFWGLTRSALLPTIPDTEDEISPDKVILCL

Protein cereblon/Androgen receptor (Homo sapiens, UniProt P10275+Q96SW2, T878A), sequence (P10275 whole entry T878A, stated change not applied): as the sequence (P10275 whole entry, looked up) above, with T878A counted along it
Protein cereblon/Androgen receptor (Homo sapiens, UniProt P10275+Q96SW2, T878A), sequence (Q96SW2 whole entry, stated change not applied): as the sequence (Q96SW2 whole entry, looked up) above

Work on `CN(c1ccc(C#N)c(Cl)c1)[C@H]1CC[C@H](NC(=O)c2ccc(N3CCN(C4CN(c5ccc6c(c5)C(=O)N(C5CCC(=O)NC5=O)C6=O)C4)CC3)cc2)CC1` (some centres undefined) yielded an IC50 [1] of 16.2 nM, an inhibition in vivo at 10 mg/kg [2] of 78% and an inhibition in vivo at 10 mg/kg [3] of 78%. It also gave a concentration at 1 h [4] of 437 ng/g, a Kp at 1 h [5] of 0.4 and a Kp at 6 h [6] of 1.5. The Kp at 6 h [7] was 26.2, the Kp at 24 h [8] was 1.4 and the concentration at 24 h [9] was 6870 ng/g. For the same compound, the concentration at 24 h [10] was 366 ng/g, the inhibition in vivo at 10 mg/kg [11] was 54.9% and the inhibition [12] was over 80%. For the same compound, the DC50 [13] was 0.1 nM and the Activity [14] was “inactive”.
